Data as given in ChEMBL document CHEMBL4017509, “A Dual Modulator of Farnesoid X Receptor and Soluble Epoxide Hydrolase To Counter Nonalcoholic Steatohepatitis” (J Med Chem, 2017).
Active and inactive are the calls of the source. No cut-off for these calls is given here.

Tests used:
Bile acid receptor = biological target: T1, Bile acid receptor (Homo sapiens, UniProt Q96RI1); test: Transactivation of human FXR expressed in human HeLa cells co-expressing BSEP after 24 hrs by dual-glo luciferase reporter gene assay; type: cell-based
T1 sequence (Q96RI1 whole entry): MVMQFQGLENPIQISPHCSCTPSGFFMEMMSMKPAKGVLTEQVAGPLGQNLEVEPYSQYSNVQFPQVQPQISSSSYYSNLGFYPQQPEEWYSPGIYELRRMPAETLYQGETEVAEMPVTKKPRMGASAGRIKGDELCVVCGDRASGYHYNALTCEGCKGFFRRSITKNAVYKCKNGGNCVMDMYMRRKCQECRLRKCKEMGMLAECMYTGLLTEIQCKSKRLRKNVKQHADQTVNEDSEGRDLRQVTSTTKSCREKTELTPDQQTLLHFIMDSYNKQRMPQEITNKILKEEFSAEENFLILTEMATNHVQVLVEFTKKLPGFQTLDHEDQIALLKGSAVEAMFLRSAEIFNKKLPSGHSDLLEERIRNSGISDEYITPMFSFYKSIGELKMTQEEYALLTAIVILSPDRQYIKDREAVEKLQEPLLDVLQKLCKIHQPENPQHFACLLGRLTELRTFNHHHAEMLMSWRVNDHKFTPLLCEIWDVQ
Outline: (§1)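 HeLa cells in DMEM/10% FCS at 37 °C, 5% CO2; switched to 0.5% charcoal-stripped FCS before calcium phosphate co-transfection with pcDNA3-hFXR, pSG5-hRXR, BSEP promoter–firefly luciferase reporter and pRL-SV40 renilla. Compound in 0.1% DMSO, phenol red-free medium, 24 h.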

[1] = biological target: T2, Bile acid receptor (Homo sapiens) (UniProt Q96RI1); test: Transactivation of human FXR expressed in human HeLa cells co-expressing BSEP at 50 uM after 24 hrs by dual-glo luciferase reporter gene assay relative to GW4064; type: cell-based; outline: as §1
T2 sequence (whole entry): T1 sequence (Q96RI1 whole entry)

[2] = biological target: T3, Bifunctional epoxide hydrolase 2 (Homo sapiens, UniProt P34913); test: Inhibition of recombinant human sEH using PHOME as substrate preincubated for 30 mins followed by substrate addition measured for 30 mins by fluorescence photometric method
T3 sequence (P34913 whole entry): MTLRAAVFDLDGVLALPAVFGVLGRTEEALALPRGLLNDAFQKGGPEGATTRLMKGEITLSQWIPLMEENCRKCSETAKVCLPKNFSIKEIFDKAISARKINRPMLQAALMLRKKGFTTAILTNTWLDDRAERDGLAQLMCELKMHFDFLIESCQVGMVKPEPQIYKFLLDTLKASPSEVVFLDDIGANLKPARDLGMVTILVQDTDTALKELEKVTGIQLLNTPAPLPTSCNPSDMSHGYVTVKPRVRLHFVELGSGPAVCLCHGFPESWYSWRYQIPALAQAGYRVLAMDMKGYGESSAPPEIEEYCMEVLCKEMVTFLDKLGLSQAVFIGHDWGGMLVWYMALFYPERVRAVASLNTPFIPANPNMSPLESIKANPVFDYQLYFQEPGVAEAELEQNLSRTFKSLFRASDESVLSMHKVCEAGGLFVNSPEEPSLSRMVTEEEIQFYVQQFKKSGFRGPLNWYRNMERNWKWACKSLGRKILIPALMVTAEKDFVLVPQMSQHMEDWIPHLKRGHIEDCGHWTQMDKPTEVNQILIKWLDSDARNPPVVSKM
Outline: (§2)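 Recombinant human sEH in Bis-Tris buffer pH 7, 0.1 mg/mL BSA, 0.01% Triton X-100 (final), preincubated 30 min at room temperature with compound (1% DMSO final). PHOME added at 50 μM final; 6-methoxynaphthaldehyde fluorescence read each minute for 30 min.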

Liver = test: Drug level in Sprague-Dawley rat liver microsomes treated with 4-(tert-Butyl)-N-(2-chloro-4-(methylsulfonamido)benzyl)-benzamide at 10 uM preincubated with NADPH regenerating system for 5 mins followed by addition of liver microsomes by LC-MS/MS method; type: ADME, microsome
[3] = biological target: T4, Bifunctional epoxide hydrolase 2 (Homo sapiens) (UniProt P34913); test: Inhibition of recombinant human sEH at 50 uM using PHOME as substrate preincubated for 30 mins followed by substrate addition measured for 30 mins by fluorescence photometric method; outline: as §2
T4 sequence (whole entry): T3 sequence (P34913 whole entry)

[4] = biological target: T4, Bifunctional epoxide hydrolase 2 (Homo sapiens); test: Inhibition of sEH in human HepG2 cells assessed as NF-kappaB mRNA expression at 1 uM after 8 to 16 hrs by SYBR green based qRT-PCR analysis relative to DMSO control; type: cell-based
Outline: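 HepG2 cells treated with compound or 0.1% DMSO vehicle; NF-κB mRNA quantified by SYBR Green qRT-PCR, comparative ΔΔCt with GAPDH reference; expressed as % of vehicle (100%).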

Compound	EC50 (Bile acid receptor) [nM]	Emax [1]	IC50 ([2]; read-out: IC50) [nM]	Drug metabolism (Liver)	inhibition [3] [%]	IC50 [2]	inhibition [4] [%]
CC(C)(C)c1ccc(C(=O)NCc2ccc(C=O)cc2)cc1	5300	22%	510				
CC(=O)Nc1ccc(CNC(=O)c2ccc(C(C)(C)C)cc2)cc1	2900	31%	1120				
CC(C)(CO)c1ccc(C(=O)NCc2ccc(NS(C)(=O)=O)cc2Cl)cc1				Metabolite_Detected			
Cc1cccc(C(=O)NCc2ccc(C(=O)O)cc2)c1		inactive			37		
CC(C)(C)c1ccc(C(=O)NCc2ccc(S(N)(=O)=O)cc2F)cc1	970	34%	137				
CC(C)(C)c1ccc(C(=O)NCc2ccc(CCC(=O)O)cc2)cc1	350	16%	1630				
CN(C)c1ccc(C(=O)NCc2ccc(C(=O)O)cc2)cc1		inactive			19		
Cc1ccc(C(=O)NCc2ccc(C(=O)O)cc2)c(C)c1		inactive			7		
CC(C)(C)c1ccc(C(=O)NCc2ccc(-c3nnn[nH]3)cc2)cc1	120	23%	18200				
COc1cc(C(=O)NCc2ccc(C(=O)O)cc2)ccc1C(C)(C)C	1200	23%	5040				
CC(C)(C)c1ccc(C(=O)NCc2ccc(CC(=O)O)cc2)cc1	6400	19%	20000				
CC(=O)c1ccc(CNC(=O)c2ccc(C(C)(C)C)cc2)cc1	100	29%	157				
CC(C)Oc1ccc(CNC(=O)c2ccc(C(C)(C)C)cc2)cc1	170	26%				Nd(Insoluble)	
CC(C)(C)c1ccc(C(=O)NCc2ccc(OCC(=O)O)cc2)cc1	730	21%	19000				
CC(C)(C)c1ccc(C(=O)NCc2ccc(NC(=O)C(F)(F)F)cc2)cc1	260	20%	660				
Cc1ccc(C(=O)NCc2ccc(C(=O)O)cc2)cc1		15%			24		
O=C(O)c1ccc(CNC(=O)c2ccc(C(F)(F)F)c(C(F)(F)F)c2)cc1		inactive			55		
COc1ccc(C(=O)NCc2ccc(C(=O)O)cc2)cc1OC	370	18%			26		
CC(C)(C)c1ccc(C(=O)NCc2ccc(S(C)(=O)=O)cc2)cc1	3800	34%	1200				

Compound	EC50 (Bile acid receptor) [nM]	Emax [1]	IC50 ([2]; read-out: IC50) [nM]	Drug metabolism (Liver)	inhibition [3] [%]	IC50 [2]	inhibition [4] [%]
CNC(=O)c1ccc(CNC(=O)c2ccc(C(C)(C)C)cc2)cc1	340	29%	1900				
CSc1ccc(CNC(=O)c2ccc(C(C)(C)C)cc2)cc1	100	33%	120				
CC(C)(C)c1ccc(C(=O)NCc2cccc(C(=O)O)c2)cc1	1700	14%			26		
Cc1cc(CNC(=O)c2ccc(C(C)(C)C)cc2)ccc1C(=O)O	160	14%			53		
CC(C)(C)c1ccc(C(=O)NCc2ccc(CO)cc2)cc1		inactive	2050				
CC(C)(C)c1ccc(C(=O)NCc2ccc(NS(C)(=O)=O)cc2)cc1	44	22%	650				
O=C(O)c1ccc(CNC(=O)c2ccc(Cl)c(Cl)c2)cc1		inactive	10500				
CC(C)(C)c1ccc(C(=O)NCc2ccc(S(N)(=O)=O)cc2)cc1	1400	16%	280				
CC(C)(C)c1ccc(NC(=O)Nc2ccc(C(=O)O)cc2)cc1	3800	14%	18500				
CC(=O)NS(=O)(=O)c1ccc(CNC(=O)c2ccc(C(C)(C)C)cc2)cc1		inactive	12700				
O=C(O)c1ccc(CNC(=O)C2CCCCC2)cc1		inactive			37		
O=C(O)c1ccc(CNC(=O)c2ccccc2-c2ccccc2)cc1		22%			19		
CC(NC(=O)c1ccc(C(C)(C)C)cc1)c1ccc(C(=O)O)cc1 (centres undefined)	76	24%			37		
CN(C)C(=O)c1ccc(CNC(=O)c2ccc(C(C)(C)C)cc2)cc1	170	17%	4600				
CC(C)(C)c1ccc(C(=O)NCc2ccc(C(N)=O)cc2)cc1	3800	27%	1200				
C[S+]([O-])c1ccc(CNC(=O)c2ccc(C(C)(C)C)cc2)cc1 (centres undefined)	1300	24%	220				
CC(C)(C)c1ccc(C(=O)NCc2ccc(SC(F)(F)F)cc2)cc1	0.4	19%	390				
CC(C)(C)c1ccc(C(=O)NCc2ccc(N)cc2)cc1		inactive	3500				
Cc1ccc(C(=O)NCc2ccc(C(=O)O)cc2)cc1C	320	12%			52		

Compound	EC50 (Bile acid receptor) [nM]	Emax [1]	IC50 ([2]; read-out: IC50) [nM]	Drug metabolism (Liver)	inhibition [3] [%]	IC50 [2]	inhibition [4] [%]
Cc1ccccc1C(=O)NCc1ccc(C(=O)O)cc1		inactive			14		
COc1ccc(CNC(=O)c2ccc(C(C)(C)C)cc2)cc1	150	19%	430				
CCOc1ccc(CNC(=O)c2ccc(C(C)(C)C)cc2)cc1	160	31%	570				
O=C(O)c1ccc(CNC(=O)c2cccc(-c3ccccc3)c2)cc1	670	14%	10000				
CC(C)(C)c1ccc(C(=O)NCc2ccc(N)cc2Cl)cc1				Metabolite_Detected			
O=C(O)c1ccc(CNC(=O)c2ccc(-c3ccccc3)cc2)cc1		24%					
CC(C)(C)c1ccc(C(=O)NCc2ccc(C(=O)O)cc2Cl)cc1	7500	25%	170				
Cc1cc(C(=O)O)ccc1CNC(=O)c1ccc(C(C)(C)C)cc1		inactive	680				
O=C(O)c1ccc(CNC(=O)c2ccccc2)cc1		12%			16		
C[C@@H]1C[C@H]2[C@@H]3CCC4=CC(=O)C=C[C@]4(C)[C@@]3(F)[C@@H](O)C[C@]2(C)[C@@]1(O)C(=O)CO							59.4
CC(C)(C)c1ccc(C(=O)NCc2ccc(C(=O)O)cc2)cc1	370	13%	4200				
CC(C)(C)c1ccc(C(=O)NCc2ccc(C(=O)O)c(F)c2)cc1	140	28%	20300				
CC(C)(C)c1ccc(C(=O)NCc2ccc(C#N)cc2)cc1		inactive	910				
CC(C)(C)c1ccc(C(=O)NCc2ccc(OC(F)(F)F)cc2)cc1	160	26%	220				
CC(C)(C)c1ccc(C(=O)NCc2ccc(C(=O)O)cc2F)cc1	7.8	26%	1430				
O=C(O)c1ccc(CNC(=O)C2CCNCC2)cc1		inactive			< 3		
O=C(O)c1ccc(CNC(=O)c2ccc3ccccc3c2)cc1	1360	18%			45		
CC(C)(C)c1ccc(C(=O)NCc2ccc(C(=O)O)c(Cl)c2)cc1	8.8	21%			50		
